{"source": "ChEMBL document CHEMBL4732155", "about": "(Eur J Med Chem, 2021)", "key": {"[1]": {"assay": "Inhibition of yeast Cdc48 T532C mutant assessed as reduction in ATPase activity measured after 60 mins by biomol green reagent based assay", "design": "species or system Saccharomyces cerevisiae", "summary_of_the_method": "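Yeast Cdc48 ATPase activity with 200 μM ATP in Tris pH 7.4 buffer containing MgCl2, EDTA, TCEP and Triton X-100, 60 min at room temperature. Biomol Green read at 635 nm. Eight-dose titration; IC50 from six replicates.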"}, "[2]": {"assay": "Effect on PLEC expression in human HCT-116 cells at 15 uM measured after 6 hrs by LC-MS/MS analysis relative to control", "type": "functional", "summary_of_the_method": "(§1)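 HCT116 cells treated 6 h with DMSO, 15 μM or 30 μM compound, then pelleted. Peptides (1 μg) separated on a 25 cm C18 nano-column with a 136 min gradient and analysed by label-free LC-MS/MS on an Orbitrap Eclipse. Searched against the UniProt human database and quantified from normalized abundance. Two independent biological replicates per group; log2 fold change versus DMSO, p < 0.05.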"}, "[3]": {"assay": "Effect on LAMP1 expression in human HCT-116 cells at 30 uM measured after 6 hrs by LC-MS/MS analysis relative to control", "type": "functional", "summary_of_the_method": "as §1"}, "[4]": {"assay": "Effect on EPPK1 expression in human HCT-116 cells at 15 uM measured after 6 hrs by LC-MS/MS analysis relative to control", "type": "functional", "summary_of_the_method": "as §1"}, "[5]": {"molecular_target": "T1, Transitional endoplasmic reticulum ATPase (Homo sapiens, UniProt P55072)", "assay": "Inhibition of p97 (unknown origin) expressed in HEK293 cells co-expressing TCRalpha-GFP assessed as reduction in ERAD-dependent reporter substrate TCRalpha-GFP degradation at 10 uM incubated for 60 to 120 mins by immunoblotting analysis", "type": "cell-based", "settings": "time lower 60.0 min, time upper […]", "summary_of_the_method": "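HEK293 cells stably expressing TCRα-GFP pretreated with 4 μM MG132 for 1 h and washed. Then incubated with 50 μM cycloheximide plus 10 μM compound for 60 or 120 min before harvest. Immunoblotted with anti-GFP, with anti-p97 as loading control.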"}, "[6]": {"assay": "Effect on SQSTM1 expression in human HCT-116 cells at 30 uM measured after 6 hrs by LC-MS/MS analysis relative to control", "type": "functional", "summary_of_the_method": "as §1"}, "[7]": {"assay": "Effect on SQSTM1 expression in human HCT-116 cells at 15 uM measured after 6 hrs by LC-MS/MS analysis relative to control", "type": "functional", "summary_of_the_method": "as §1"}, "[8]": {"assay": "Effect on BRIX1 expression in human HCT-116 cells at 15 uM measured after 6 hrs by LC-MS/MS analysis relative to control", "type": "functional", "summary_of_the_method": "as §1"}, "[9]": {"assay": "Effect on CDK2AP1 expression in human HCT-116 cells at 30 uM measured after 6 hrs by LC-MS/MS analysis relative to control", "type": "functional", "summary_of_the_method": "as §1"}, "[10]": {"assay": "Inhibition of His6-tagged p97 C522T mutant (unknown origin) expressed in Escherichia coli BL21 (DE3) assessed as reduction in ATPase activity measured after 60 mins by biomol green reagent based assay", "design": "species or system Homo sapiens", "summary_of_the_method": "(§2)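 His6-p97 expressed in E. coli BL21(DE3), purified by Ni-NTA and gel filtration (500–600 kDa fractions, ≥95% pure). Phosphate read by Biomol Green at 635 nm. Eight-dose titrations; IC50 from six replicates. Thiol tests added DTT or cysteine during preincubation.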"}, "[11]": {"assay": "Effect on AP2M1 expression in human HCT-116 cells at 30 uM measured after 6 hrs by LC-MS/MS analysis relative to control", "type": "functional", "summary_of_the_method": "as §1"}, "HCT-116": {"test_system": "HCT-116", "assay": "Antiproliferative activity against human HCT-116 cells after 48 hrs by celltiter-glo luminescence assay", "type": "functional, cell-based", "settings": "HCT-116, 48 h"}, "[12]": {"assay": "Effect on AUP1 expression in human HCT-116 cells at 15 uM measured after 6 hrs by LC-MS/MS analysis relative to control", "type": "functional", "summary_of_the_method": "as §1"}, "[13]": {"assay": "Effect on AUP1 expression in human HCT-116 cells at 30 uM measured after 6 hrs by LC-MS/MS analysis relative to control", "type": "functional", "summary_of_the_method": "as §1"}, "[14]": {"assay": "Effect on STIM1 expression in human HCT-116 cells at 30 uM measured after 6 hrs by LC-MS/MS analysis relative to control", "type": "functional", "summary_of_the_method": "as §1"}, "[15]": {"assay": "Effect on STIM1 expression in human HCT-116 cells at 15 uM measured after 6 hrs by LC-MS/MS analysis relative to control", "type": "functional", "summary_of_the_method": "as §1"}, "[16]": {"assay": "Effect on PLEC expression in human HCT-116 cells at 30 uM measured after 6 hrs by LC-MS/MS analysis relative to control", "type": "functional", "summary_of_the_method": "as §1"}, "[17]": {"assay": "Effect on LAMP1 expression in human HCT-116 cells at 15 uM measured after 6 hrs by LC-MS/MS analysis relative to control", "type": "functional", "summary_of_the_method": "as §1"}, "[18]": {"molecular_target": "T1, Transitional endoplasmic reticulum ATPase", "assay": "Binding affinity to His6-tagged p97 (unknown origin) expressed in Escherichia coli BL21 (DE3) assessed as Cys522-adduct formation by tandem mass spectrometry"}, "[19]": {"molecular_target": "T1, Transitional endoplasmic reticulum ATPase", "assay": "Inhibition of p97 in human HeLa cells assessed as reduction in proteasomal turnover of p97-dependent reporter substrate UbG76V-GFP incubated for 120 mins by GFP fluorescence imaging"}, "[20]": {"molecular_target": "T1, Transitional endoplasmic reticulum ATPase", "assay": "Inhibition of His6-tagged p97 (unknown origin) expressed in Escherichia coli BL21 (DE3) assessed as reduction in ATPase activity measured after 60 mins in presence of DTT by biomol green reagent based assay", "summary_of_the_method": "as §2"}, "[21]": {"assay": "Effect on AP2M1 expression in human HCT-116 cells at 15 uM measured after 6 hrs by LC-MS/MS analysis relative to control", "type": "functional", "summary_of_the_method": "as §1"}, "HeLa": {"test_system": "HeLa", "assay": "Antiproliferative activity against human HeLa cells after 48 hrs by celltiter-glo luminescence assay", "type": "functional, cell-based"}}, "note": "Active and inactive are the calls of the source. The rule behind the calls is not given here."}
{"smiles": "C=CC(=O)Nc1ncnc2c1c(-c1ccccc1)nn2C(C)(C)C", "values": [{"measurement": "IC50", "setting": "[1]", "result": 14, "unit": "µM"}, {"measurement": "log2FC", "setting": "[2]", "result": 0.33}, {"measurement": "log2FC", "setting": "[3]", "result": -0.66}, {"measurement": "log2FC", "setting": "[4]", "result": 0.38}, {"measurement": "inhibition", "setting": "[5]", "result": "Active"}, {"measurement": "log2FC", "setting": "[6]", "result": 0.97}, {"measurement": "log2FC", "setting": "[7]", "result": 0.42}, {"measurement": "log2FC", "setting": "[8]", "result": 0.52}, {"measurement": "log2FC", "setting": "[9]", "result": -0.47}, {"measurement": "IC50", "setting": "[10]", "result": 82, "unit": "µM"}, {"measurement": "log2FC", "setting": "[11]", "result": -0.38}, {"measurement": "IC50", "setting": "HCT-116", "result": 2.7, "unit": "µM"}, {"measurement": "log2FC", "setting": "[12]", "result": -0.39}, {"measurement": "log2FC", "setting": "[13]", "result": -0.43}, {"measurement": "log2FC", "setting": "[14]", "result": 1.65}, {"measurement": "log2FC", "setting": "[15]", "result": 1.49}, {"measurement": "log2FC", "setting": "[16]", "result": 0.58}, {"measurement": "log2FC", "setting": "[17]", "result": -0.59}, {"measurement": "Activity", "setting": "[18]", "result": "Active"}, {"measurement": "IC50", "setting": "[19]", "result": 1.6, "unit": "µM"}, {"measurement": "inhibition", "setting": "[20]", "result": "Active"}, {"measurement": "log2FC", "setting": "[21]", "result": -0.33}, {"measurement": "IC50", "setting": "HeLa", "result": 6.1, "unit": "µM"}]}
